In brackets after ≈: the same amount, converted by molar mass.
How the values were obtained:
Assay type in all cases: functional, cell-based
COLO 205 = assay: Cytotoxicity against human COLO205 cells after 48 hrs by MTT assay; details: COLO 205, 48 h
Procedure, shortened: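 COLO205 cells were grown in RPMI1640 with 15% FBS, seeded at 2 × 10^5/mL, and incubated 24 h at 37 °C in 5% CO2. Agents were then given at final 50, 10, 2, 0.4 and 0.08 for 48 h. Read-out used 0.5% MTT for 4 h, DMSO solubilization and OD at 570 nm. Inhibition = (OD0−ODS)/OD0; IC50 = concentration giving 50% inhibition. Mean of three experiments in triplicate.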

SW-620 = assay: Cytotoxicity against human SW620 cells after 48 hrs by MTT assay; details: SW-620, 48 h
Procedure, shortened: (§1)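 Cells in RPMI1640 with 15% FBS were trypsinized (0.25%) and seeded at 1 × 10^5/mL, then incubated 24 h at 37 °C in 5% CO2. Agents were added at final concentrations of 50, 10, 2, 0.4 and 0.08 for a further 48 h. MTT (0.5%) was applied for 4 h, formazan dissolved in DMSO, and OD read at 570 nm. % inhibition = (OD0−ODS)/OD0; IC50 was taken as 50% growth inhibition. Mean of three experiments in triplicate.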

[1] = Cytotoxicity against human H460 cells after 48 hrs by MTT assay; details: NCI-H460, 48 h; procedure, shortened: as §1

Row | Compound | IC50 (COLO 205) [µg/mL] | IC50 (SW-620) [µg/mL] | IC50 [1] [µg/mL]
1 | C/C(C=O)=C\CC[C@@H](C)[C@H]1CC[C@@]2(C)[C@@H]3CC=C4[C@@H](CC[C@H](O[C@@H]5O[C@H](CO)[C@@H](O)[C@H](O)[C@H]5O)C4(C)C)[C@]3(C)C(=O)C[C@]12C | 0.78 (≈ 1.26 µM) | 0.64 (≈ 1.04 µM) | 0.46 (≈ 0.746 µM)
2 | CC(=O)O[C@@H]1C[C@@]2(C)[C@@H]3CC=C4[C@@H](C[C@H](O)[C@@H](O)C4(C)C)[C@]3(C)C(=O)C[C@]2(C)[C@H]1C(C)(O)C(=O)/C=C/C(C)(C)O (stereo partly drawn) | 0.44 (≈ 0.785 µM) | 0.42 (≈ 0.749 µM) | 3.43 (≈ 6.12 µM)
3 | CC(=O)O[C@@H]1C[C@@]2(C)[C@@H]3CC=C4[C@@H](C[C@H](O[C@@H]5O[C@H](CO)[C@@H](O)[C@H](O)[C@H]5O)[C@@H](O)C4(C)C)[C@]3(C)C(=O)C[C@]2(C)[C@H]1C(C)(O)C(=O)/C=C/C(C)(C)OC(C)=O (stereo partly drawn) | 24.9 (≈ 32.6 µM) | 6.63 (≈ 8.67 µM) | 8.55 (≈ 11.2 µM)
4 | C[C@H](CCC=C(CO)CO)[C@H]1CC[C@@]2(C)[C@@H]3CC=C4[C@@H](CC[C@H](O[C@@H]5O[C@H](CO)[C@@H](O)[C@H](O)[C@H]5O)C4(C)C)[C@]3(C)[C@H](O)C[C@]12C | 3.84 (≈ 6.03 µM) | 1.99 (≈ 3.12 µM) | 2.96 (≈ 4.65 µM)
5 | CC(C)(O)CCC(=O)[C@](C)(O)[C@H]1[C@H](O)C[C@@]2(C)[C@@H]3CC=C4[C@@H](C[C@H](O)[C@@H](O)C4(C)C)[C@]3(C)C(=O)C[C@]12C | 0.64 (≈ 1.23 µM) | 1.03 (≈ 1.98 µM) | 7.09 (≈ 13.6 µM)
6 | CC(=O)OC(C)(C)CCC(=O)[C@](C)(O)[C@H]1[C@H](O)C[C@@]2(C)[C@@H]3CC=C4[C@@H](C[C@H](O)[C@@H](O)C4(C)C)[C@]3(C)C(=O)C[C@]12C [HEMSLECIN A] | 1.09 (≈ 1.94 µM) | 1.11 (≈ 1.97 µM) | 11.5 (≈ 20.5 µM)
